In ChEMBL document CHEMBL3813670, “Unique Polybrominated Hydrocarbons from the Australian Endemic Red Alga Ptilonia australasica” (J Nat Prod, 2016):
Activity calls are given as the source filed them. The calls are words filed in the database; no cut-off is given here.

What was measured:
[1] = Cytotoxicity against human PC3 cells assessed as growth inhibition after 72 hrs by Alamar blue assay; type: functional, cell-based; conditions: PC-3, 72 h
PC-3 = experiment: Cytotoxicity against human PC3 cells assessed as growth inhibition at 80 uM after 72 hrs by Alamar blue assay; type: functional, cell-based
[2] = Cell cycle arrest in human PC3 cells assessed as accumulation at G2/M phase at 0.4 uM after 24 hrs by propidium iodide staining based flow cytometry (reference value: 18.7 to 22.2%); type: functional; conditions: PC-3
Method in brief: (§1)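 PC3 cells exposed to compound at various concentrations for 24 h, then harvested, rinsed in ice-cold PBS and fixed in 70% alcohol at −20 °C for 16 h. After a second cold PBS wash, cells were held 20 min at room temperature in 1 mL containing 0.1% Triton X-100, 0.2 mg RNase A and 2 μL PI (1 mg/mL). DNA content was read by flow cytometry.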

[3] = Cell cycle arrest in human PC3 cells assessed as accumulation at G2/M phase at 0.13 uM after 24 hrs by propidium iodide staining based flow cytometry (reference value: 18.7 +/- 0.7%); type: functional; conditions: PC-3; method in brief: as §1
[4] = Cell cycle arrest in human PC3 cells assessed as accumulation at S phase at 0.4 uM after 24 hrs by propidium iodide staining based flow cytometry (reference value: 15.3 to 25.8%); type: functional; conditions: PC-3; method in brief: as §1
[5] = Cell cycle arrest in human PC3 cells assessed as accumulation at S phase at 0.04 uM after 24 hrs by propidium iodide staining based flow cytometry (reference value: 25.8 +/- 0.7%); type: functional; conditions: PC-3; method in brief: as §1
[6] = Cell cycle arrest in human PC3 cells assessed as accumulation at G0/G1 phase at 0.13 uM after 24 hrs by propidium iodide staining based flow cytometry (reference value: 55.6 +/- 1.4%); type: functional; conditions: PC-3; method in brief: as §1
[7] = Cell cycle arrest in human PC3 cells assessed as accumulation at G2/M phase at 0.04 uM after 24 hrs by propidium iodide staining based flow cytometry (reference value: 18.7 +/- 0.7%); type: functional; conditions: PC-3; method in brief: as §1
[8] = Cell cycle arrest in human PC3 cells assessed as accumulation at G0/G1 phase at 0.4 uM after 24 hrs by propidium iodide staining based flow cytometry (reference value: 55.6 to 62.5%); type: functional; conditions: PC-3; method in brief: as §1
[9] = Cell cycle arrest in human PC3 cells assessed as accumulation at G0/G1 phase at 0.04 uM after 24 hrs by propidium iodide staining based flow cytometry (reference value: 55.6 +/- 1.4%); type: functional; conditions: PC-3; method in brief: as §1
[10] = Cell cycle arrest in human PC3 cells assessed as accumulation at S phase at 0.13 uM after 24 hrs by propidium iodide staining based flow cytometry (reference value: 25.8 +/- 0.7%); type: functional; conditions: PC-3; method in brief: as §1
[11] = Cell cycle arrest in human PC3 cells assessed as accumulation at G2/M phase at 4 uM after 24 hrs by propidium iodide staining based flow cytometry (reference value: 22.2 +/- 0.4%); type: functional; conditions: PC-3; method in brief: as §1
[12] = Cell cycle arrest in human PC3 cells assessed as accumulation at S phase at 4 uM after 24 hrs by propidium iodide staining based flow cytometry (reference value: 15.3 +/- 3.1%); type: functional; conditions: PC-3; method in brief: as §1
[13] = Cell cycle arrest in human PC3 cells assessed as accumulation at G0/G1 phase at 4 uM after 24 hrs by propidium iodide staining based flow cytometry (reference value: 62.5 +/- […]%); type: functional; conditions: PC-3
[14] = Cell cycle arrest in human PC3 cells assessed as accumulation at S phase at 1.3 uM after 24 hrs by propidium iodide staining based flow cytometry (reference value: 15.3 +/- 3.1%); type: functional; conditions: PC-3; method in brief: as §1
[15] = Cell cycle arrest in human PC3 cells assessed as accumulation at G2/M phase at 1.3 uM after 24 hrs by propidium iodide staining based flow cytometry (reference value: 22.2 +/- 0.4%); type: functional; conditions: PC-3; method in brief: as §1
[16] = Cell cycle arrest in human PC3 cells assessed as accumulation at G0/G1 phase at 1.3 uM after 24 hrs by propidium iodide staining based flow cytometry (reference value: 62.5 +/- […]%); type: functional; conditions: PC-3

CC(=O)O[C@H]1C(=O)[C@@]2(C)[C@H]([C@H](OC(=O)c3ccccc3)[C@]3(O)C[C@H](OC(=O)[C@H](O)[C@@H](NC(=O)c4ccccc4)c4ccccc4)C(C)=C1C3(C)C)[C@]1(OC(C)=O)CO[C@@H]1C[C@@H]2O [PACLITAXEL]
IC50 [1]: 2 nM

CC(=O)O[C@@H](C(Br)=C(Br)Br)C(Br)Br
inhibition (PC-3): inactive

CC[C@@]1(O)C(Br)=C(Br)C(=O)C1=C(Br)Br
Activity [2]: 0.1% | IC50 [1]: 440 nM | Activity [3]: 11.2% | Activity [4]: 11.5% | Activity [5]: 18.1% | Activity [6]: 75% | Activity [7]: 13.6% | Activity [8]: 88.4% | Activity [9]: 63.3% | Activity [10]: 13.8%

Cc1oc(C(Br)=C(Br)Br)cc(=O)c1O
Activity [11]: 2.9% | Activity [2]: 18.1% | IC50 [1]: 10000 nM | Activity [4]: 18.2% | Activity [12]: 23.8% | Activity [8]: 63.7% | Activity [13]: 73.3% | Activity [14]: 21.5% | Activity [15]: 5.8% | Activity [16]: 72.7%
